Tests used:
[1] = folding enthalpy; higher = less favourable; fluorescence melt of hairpins on a sequencing array, two-state fit; conditions: sodium 0.088 M
Procedure, shortened: (§1)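 Bootstrapped two-state fits yielded melting temperature and folding enthalpy for library hairpins. Cy3 fluorescence, with annealed Cy3 and quencher oligos, was imaged on a sequenced MiSeq flow cell in 50 mM Na-HEPES pH 8.0, 25 mM NaCl in 2.5 °C steps up to 60 °C, and normalised to pre-quench Cy3 and to control constructs. Four replicates were combined by inverse variance, and fitted temperatures were raised by 9.35 °C to match UV melts.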

[2] = melting temperature; fluorescence melt of hairpins on a sequencing array, two-state fit, raised by 9.35 °C to match UV melts; conditions: sodium 0.088 M
Procedure, shortened: as §1

GGGTTAGGAAACTGACTC (.((.((....)).)).)
folding enthalpy [1]: -12.3 kcal/mol | Tm [2]: 27.7 °C

GATCTGCCTGCAGATC ((((((....))))))
folding enthalpy [1]: -43.3 kcal/mol | Tm [2]: 62.6 °C

GATCCCTTCTGGGATC ((((((....))))))
folding enthalpy [1]: -39.1 kcal/mol | Tm [2]: 62.5 °C

GGCCCAACGAAAGTTGCC (((..(((....))))))
folding enthalpy [1]: -13.9 kcal/mol | Tm [2]: 32.5 °C

GGCAGCGGAAACACTGCC (((((.(....).)))))
folding enthalpy [1]: -41 kcal/mol | Tm [2]: 55.1 °C

GAGACCGAAAGGTCGCTC ((((((....)))..)))
folding enthalpy [1]: -14.3 kcal/mol | Tm [2]: 69.1 °C

GTGAACGAAAGTTACCAC ((((((....)))..)))
folding enthalpy [1]: -15.3 kcal/mol | Tm [2]: 26 °C

GCAGTCGAAAGACCGTGC ((((((....)))..)))
folding enthalpy [1]: -16.8 kcal/mol | Tm [2]: 38.1 °C

GTGTACGGAAACGTATGC (..((((....))))..)
folding enthalpy [1]: -26.7 kcal/mol | Tm [2]: 39.5 °C

GGTCCCGCGAAAGCGACC (((..(((....))))))
folding enthalpy [1]: -11.3 kcal/mol | Tm [2]: 37.7 °C

GATCAATACCTTGATC ((((((....))))))
folding enthalpy [1]: -34 kcal/mol | Tm [2]: 46.5 °C

GAAGCCGAAAGGCATTC ((((((....))).)))
folding enthalpy [1]: -11.1 kcal/mol | Tm [2]: 40.6 °C

GCCAATTCGAAAGAAGGC (((..(((....))))))
folding enthalpy [1]: -20.6 kcal/mol | Tm [2]: 38 °C

GATCGAGGTATCGATC ((((((....))))))
folding enthalpy [1]: -39.6 kcal/mol | Tm [2]: 58.7 °C

GCTTCCGAAAGGAGAGC ((((((....))).)))
folding enthalpy [1]: -22.3 kcal/mol | Tm [2]: 49.2 °C

CGCTTGCGGAAACGCGCG (((..(((....))))))
folding enthalpy [1]: -10.8 kcal/mol | Tm [2]: 51.3 °C

GACCCAGGAAACTAGGTC ((((.((....)).))))
folding enthalpy [1]: -26.7 kcal/mol | Tm [2]: 36 °C

GCATTGGGAAACCAGTGC (((.(((....))).)))
folding enthalpy [1]: -34.4 kcal/mol | Tm [2]: 50.7 °C

GCTTTTTCGAAAGAAAGC (((..(((....))))))
folding enthalpy [1]: -17.7 kcal/mol | Tm [2]: 34.4 °C

GTCGTCGGAAACGATGAC (((.(((....))).)))
folding enthalpy [1]: -44.4 kcal/mol | Tm [2]: 55.5 °C

GCGCATGGAAACGTGCGC (((((.(....).)))))
folding enthalpy [1]: -41 kcal/mol | Tm [2]: 66.6 °C

GACGACACGAAAGTGGTC (((..(((....))))))
folding enthalpy [1]: -15.3 kcal/mol | Tm [2]: 41.2 °C

GCGTATTAACGC ((((....))))
folding enthalpy [1]: -22.1 kcal/mol | Tm [2]: 53.8 °C

GCTTGCGGAAACGTAGGC ((.(.((....)).).))
folding enthalpy [1]: -11.7 kcal/mol | Tm [2]: 38.6 °C

GATCAATACTTGATC ((((((...))))))
folding enthalpy [1]: -30.4 kcal/mol | Tm [2]: 42 °C

GCCCCGCGAAAGCCCGGC (((..((....))..)))
folding enthalpy [1]: -14.7 kcal/mol | Tm [2]: 38.9 °C

GATCAAGGAAACTTGGTC ((.((((....)))).))
folding enthalpy [1]: -30.5 kcal/mol | Tm [2]: 41.5 °C

GGGTCCGGAAACAGACCC (((((.(....).)))))
folding enthalpy [1]: -44.5 kcal/mol | Tm [2]: 49.5 °C

GGCTACGAAAGTACAGCC ((((((....)))..)))
folding enthalpy [1]: -26.9 kcal/mol | Tm [2]: 48 °C

GCAATGCGAAAGCTATGC (((..((....))..)))
folding enthalpy [1]: -20.4 kcal/mol | Tm [2]: 50.6 °C

GGTGAGGAAACTCACC ((((((....))))))
folding enthalpy [1]: -35 kcal/mol | Tm [2]: 61.6 °C

GCGACCGAAAGGTCTCGC ((((((....)))..)))
folding enthalpy [1]: -14.6 kcal/mol | Tm [2]: 50.2 °C

GCCGTGGGAAACCATGGC (((.(((....))).)))
folding enthalpy [1]: -43.5 kcal/mol | Tm [2]: 59.4 °C

GATCCAGAATGGATC ((((((...))))))
folding enthalpy [1]: -50.9 kcal/mol | Tm [2]: 58.1 °C

GATCAGGTAACTGATC ((((((....))))))
folding enthalpy [1]: -39.9 kcal/mol | Tm [2]: 57.1 °C

GTTAGTCGAAAGACGAAC (((.(((....))).)))
folding enthalpy [1]: -25.6 kcal/mol | Tm [2]: 49 °C

GCTCGGCGAAAGCAGGGC ((.(.((....)).).))
folding enthalpy [1]: -14 kcal/mol | Tm [2]: 67.7 °C

GATCAGGAGACTGATC ((((((....))))))
folding enthalpy [1]: -37.6 kcal/mol | Tm [2]: 51.3 °C

GGCTTTACGAAAGTAGCC (((..(((....))))))
folding enthalpy [1]: -27.7 kcal/mol | Tm [2]: 45.5 °C

GTAGGCACGAAAGTGTAC (((..(((....))))))
folding enthalpy [1]: -13.6 kcal/mol | Tm [2]: 29.8 °C

GATCTATGCGTAGATC ((((((....))))))
folding enthalpy [1]: -41.5 kcal/mol | Tm [2]: 48.2 °C

GCGGAGAGCCGC ((((....))))
folding enthalpy [1]: -17.4 kcal/mol | Tm [2]: 54.4 °C

GTTAAGGGAAACCCTAAC ((((.((....)).))))
folding enthalpy [1]: -14.2 kcal/mol | Tm [2]: 30.3 °C

GATCGTAGATACGATC ((((((....))))))
folding enthalpy [1]: -32.3 kcal/mol | Tm [2]: 55.1 °C

GATCTGTAATCAGATC ((((((....))))))
folding enthalpy [1]: -37.6 kcal/mol | Tm [2]: 48.2 °C

GCCATCCGAAAGGACGGC (((.(((....))).)))
folding enthalpy [1]: -40.2 kcal/mol | Tm [2]: 55.7 °C

GGAGTCGAAAGACCTTCC ((((((....)))..)))
folding enthalpy [1]: -22.5 kcal/mol | Tm [2]: 40.6 °C

GATCCACAATTGGATC ((((((....))))))
folding enthalpy [1]: -32.4 kcal/mol | Tm [2]: 47.5 °C

GTTCGAGAAATCGAAC ((((((....))))))
folding enthalpy [1]: -39.8 kcal/mol | Tm [2]: 54.9 °C

GCTGGGCGAAAGCATAGC (((..((....))..)))
folding enthalpy [1]: -22.9 kcal/mol | Tm [2]: 54.2 °C

GGAGGACCGAAAGGTTCC (((..(((....))))))
folding enthalpy [1]: -12.6 kcal/mol | Tm [2]: 42.9 °C

GCGGCAGGAAACTACCGC ((((.((....)).))))
folding enthalpy [1]: -41.2 kcal/mol | Tm [2]: 53.1 °C

GTCGAAGGAAACCTCGAC (((((.(....).)))))
folding enthalpy [1]: -31.8 kcal/mol | Tm [2]: 48 °C

GGTCGTGGAAACACGGTC (..((((....))))..)
folding enthalpy [1]: -15.8 kcal/mol | Tm [2]: 41.4 °C

GAGAGCGGAAACGCCCTC (((.(((....))).)))
folding enthalpy [1]: -16.7 kcal/mol | Tm [2]: 47.2 °C

CGGGCCCGGAAACGGCCG (((..(((....))))))
folding enthalpy [1]: -13.3 kcal/mol | Tm [2]: 50.3 °C

GCTCTCGAAAGAGAAGC ((((((....))).)))
folding enthalpy [1]: -22 kcal/mol | Tm [2]: 49.8 °C

GCAAGTCCGAAAGGATGC (((..(((....))))))
folding enthalpy [1]: -16.1 kcal/mol | Tm [2]: 37.7 °C

GCCGTCGAAAGACAGGC ((((((....))).)))
folding enthalpy [1]: -27 kcal/mol | Tm [2]: 65.2 °C

GGCCACGAAAGTGTCGCC ((((((....)))..)))
folding enthalpy [1]: -21.3 kcal/mol | Tm [2]: 50 °C

GGAGTGGGAAACCGCTCC ((((.((....)).))))
folding enthalpy [1]: -44.3 kcal/mol | Tm [2]: 57.8 °C

GTTTCCGAAAGGAAAAAC ((((((....)))..)))
folding enthalpy [1]: -15.1 kcal/mol | Tm [2]: 36.8 °C

GTGCACGAAAGTGCGCAC ((((((....)))..)))
folding enthalpy [1]: -10.5 kcal/mol | Tm [2]: 58 °C

GCGAAGGATCGC ((((....))))
folding enthalpy [1]: -9.71 kcal/mol | Tm [2]: 59.7 °C

GATCCACGCTGGATC ((((((...))))))
folding enthalpy [1]: -31.3 kcal/mol | Tm [2]: 51.6 °C

GCGGGGCGAAAGCCGTGC ((..(((....)))..))
folding enthalpy [1]: -27.3 kcal/mol | Tm [2]: 62.5 °C

GATTAACGAAAGTTCATC (((.(((....))).)))
folding enthalpy [1]: -24.6 kcal/mol | Tm [2]: 33.9 °C

GCACCAGGAAACCGGTGC (((((.(....).)))))
folding enthalpy [1]: -42.4 kcal/mol | Tm [2]: 58.3 °C

GTAGCCGAAAGGCAGTAC ((((((....)))..)))
folding enthalpy [1]: -9.03 kcal/mol | Tm [2]: 30.4 °C

GTACACGAAAGTGCTTAC ((((((....)))..)))
folding enthalpy [1]: -11.9 kcal/mol | Tm [2]: 33.3 °C

GATCGACCCGTCGATC ((((((....))))))
folding enthalpy [1]: -47.1 kcal/mol | Tm [2]: 60.1 °C

GTTTTGGGAAACTAGAAC (((.(.(....).).)))
folding enthalpy [1]: -7.83 kcal/mol | Tm [2]: 23.7 °C

GCTTTCGGAAACGGAAGC ((((.((....)).))))
folding enthalpy [1]: -39.8 kcal/mol | Tm [2]: 53.2 °C

CGAGCCGGAAACGGTCG (((.(((....))))))
folding enthalpy [1]: -27.3 kcal/mol | Tm [2]: 48.6 °C

GTCCACGGAAACATGGAC (((((.(....).)))))
folding enthalpy [1]: -25.5 kcal/mol | Tm [2]: 43.2 °C

CGGCTCGGAAACGATCCG (((.(((....))).)))
folding enthalpy [1]: -44.5 kcal/mol | Tm [2]: 49.2 °C

GCGGTGCCCGC ((((...))))
folding enthalpy [1]: -19.3 kcal/mol | Tm [2]: 55.5 °C

GGCGCCGAAAGGCCAGCC ((((((....)))..)))
folding enthalpy [1]: -21.1 kcal/mol | Tm [2]: 61 °C

GCAAGGCGAAAGCTTTGC ((((.((....)).))))
folding enthalpy [1]: -39 kcal/mol | Tm [2]: 63.9 °C

GGAACAGGAAACTGTTCC (((((((....)))))))
folding enthalpy [1]: -35.9 kcal/mol | Tm [2]: 60.6 °C

GATCTTGACAAAGATC ((((((....))))))
folding enthalpy [1]: -44 kcal/mol | Tm [2]: 52.7 °C

GATTGCGGAAACGTAATC ((((.((....)).))))
folding enthalpy [1]: -38.8 kcal/mol | Tm [2]: 47.6 °C

CGAGACGGAAACGTGTCG (((.(((....))).)))
folding enthalpy [1]: -37.6 kcal/mol | Tm [2]: 52.1 °C

GTCGTGGGAAACTACGGC (.(((.(....).))).)
folding enthalpy [1]: -25.6 kcal/mol | Tm [2]: 44.7 °C

GGATCAGGAAACTGGTTC (.(.(((....))).).)
folding enthalpy [1]: -12.2 kcal/mol | Tm [2]: 29.1 °C

GTTGATCCGAAAGGAAAC (((..(((....))))))
folding enthalpy [1]: -20.8 kcal/mol | Tm [2]: 27.6 °C

GACAACGAAAGTTTGTC ((((((....))).)))
folding enthalpy [1]: -27.6 kcal/mol | Tm [2]: 47.3 °C

GACCTACCGAAAGGTGTC (((..(((....))))))
folding enthalpy [1]: -18 kcal/mol | Tm [2]: 30.8 °C

GTGGTGGGAAACCGCTAC ((.(.((....)).).))
folding enthalpy [1]: -19.3 kcal/mol | Tm [2]: 46.7 °C

GGGGGTTCGAAAGAACCC (((..(((....))))))
folding enthalpy [1]: -7.33 kcal/mol | Tm [2]: 58.9 °C

GGTAGGGGAAACCCCACC (((.(((....))).)))
folding enthalpy [1]: -23.7 kcal/mol | Tm [2]: 46.2 °C

GCGGTGCGAAAGCAATGC ((..(((....)))..))
folding enthalpy [1]: -29.2 kcal/mol | Tm [2]: 59 °C

From the array DNA melting data of Ke et al. (doi:10.1101/2024.01.08.574731)
